Assay results published in ChEMBL document CHEMBL4177559, “Design, Synthesis, and Evaluation of a Series of Novel Benzocyclobutene Derivatives as General Anesthetics” (J Med Chem, 2017).

Columns and labels:
Mus musculus [1] = experiment: Anesthetic activity in iv dosed ICR mouse assessed as onset time for loss of righting reflex administered as single bolus dose; format: functional
In short: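 ICR mice (fasted, 18−22 g, 10 per dose group, 7−9 groups) got one tail-vein iv bolus (~10 s) in 5% DMSO/5−10% Solutol HS-15/85−90% saline. Onset was the time from dosing to loss of righting reflex.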

Mus musculus [2] = experiment: Anesthetic activity in iv dosed ICR mouse assessed as anesthetic duration time by measuring loss of righting reflex administered as single bolus dose; format: functional
In short: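 Fasted ICR mice (18−22 g, 10 per group) received a single ~10 s lateral tail-vein bolus in 5% DMSO/5−10% Solutol HS-15/saline. Duration was the time from dosing to recovery of righting reflex, recorded at the dose giving 100% loss of righting reflex.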

Mus musculus [3] = experiment: Anesthetic activity in iv dosed ICR mouse assessed as dose required to produce anesthesia administered as single bolus dose; format: functional
In short: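 Fasted ICR mice (18−22 g, male and female) were randomised into 7−9 dose groups of 10 each. Each received one intravenous bolus over about 10 s in the lateral tail vein. Vehicle was 5% DMSO, 5−10% Solutol HS-15 and 85−90% saline. The endpoint was loss of righting reflex, and ED50 was derived by nonlinear fitting of dose–response.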

[4] = Therapeutic index, ratio of LD50 for toxicity in ICR mouse to ED50 for anesthetic effect in ICR mouse; format: organism-based; details: in vivo, read-out: Ratio LD50/ED50
In short: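 Fasted ICR mice (18−22 g, male and female), 7−9 dose groups of 10, given a single ~10 s iv bolus into the lateral tail vein in 5% DMSO, 5−10% Solutol HS-15, 85−90% saline. Loss of righting reflex scored; ED50 and LD50 derived by nonlinear fitting; TI = LD50/ED50.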

[5] = Clearance in Sprague-Dawley rat at 1 mg/kg, iv administered as single dose; format: ADME, organism-based; details: in vivo
Rattus norvegicus = experiment: Cmax in Sprague-Dawley rat at 1 mg/kg, iv administered as single dose; format: ADME, organism-based; set-up: dose 1 mg/kg, route intravenous; details: in vivo
[6] = AUC in Sprague-Dawley rat at 1 mg/kg, iv administered as single dose; format: ADME, organism-based; details: in vivo

CC(C)c1ccc2c(c1O)C(C)(N=[N+]=[N-])C2 (racemic)
Time (Mus musculus [1]): <10 s
Time (Mus musculus [2]): 381.7 s
ED50 (Mus musculus [3]): 9.4 mg/kg
selectivity ratio [4]: 5.9

CC(C)c1ccc2c(c1O)[C@H](C)C2
clearance [5]: 4.62 L/h/kg

CC(C)c1ccc2c(c1O)[C@@H](C)C2
clearance [5]: 4.02 L/h/kg

CC(C)c1cccc(C(C)C)c1O [PROPOFOL]
Time (Mus musculus [1]): <10 s
Time (Mus musculus [2]): 303.2 s
selectivity ratio [4]: 2.7
Cmax (Rattus norvegicus): 0.384 µg/mL
AUC [6]: 0.077 µg·h/mL
